PAFAH1B3 FP inh = PAFAH1B3 (human) inhibition. Q15102. recombinant PAFAH1B3, FP-rhodamine probe, fluorescence polarization. inhibition, % at 3.39 µM. hit rate 0.28% among 340,000. AID 492972;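 active = inhibition above the screen-wide average of all tested compounds plus 3 SD, cut at about 25% in these data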
Target sequence (Q15102 whole entry, looked up): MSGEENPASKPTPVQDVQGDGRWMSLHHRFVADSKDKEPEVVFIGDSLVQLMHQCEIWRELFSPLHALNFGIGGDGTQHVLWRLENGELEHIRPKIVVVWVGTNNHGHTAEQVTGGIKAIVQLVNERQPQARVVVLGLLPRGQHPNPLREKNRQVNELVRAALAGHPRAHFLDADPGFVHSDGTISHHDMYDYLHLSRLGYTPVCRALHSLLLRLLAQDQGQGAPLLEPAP
RBBP9 inhibitor = blocks human serine hydrolase RBBP9 | O75884 | recombinant RBBP9, FP-Rh probe fluorescence polarization | inhibition, % at 7.94 µM | hit rate 0.2% among 220,000 | AID 1515;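 active = inhibition above the campaign mean of all tested compounds plus 3 SD, cut at about 14% in these data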
Target sequence (O75884 whole entry, looked up): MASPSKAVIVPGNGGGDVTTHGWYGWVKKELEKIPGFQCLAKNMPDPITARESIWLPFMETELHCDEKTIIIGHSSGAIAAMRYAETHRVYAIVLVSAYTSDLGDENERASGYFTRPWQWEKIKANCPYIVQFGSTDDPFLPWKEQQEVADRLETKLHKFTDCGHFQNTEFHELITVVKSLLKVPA
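Measured by: FP readout at 525/598 nm; material: recombinant human RBBP9; also added: Serine-hydrolase probe FP-Rh, 375 nM pre-mixing; medium: Tris buffer pH 8.0, NaCl, Pluronic; replication: one well per compound; doses: one concentration, 7.94 µM nominal, 0.794% DMSO; timing: preincubation 30 min plus labeling 45 min at 25 °C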
PAFAH1B2 inh = inhibitors of human PAFAH1B2. P68402. recombinant PAFAH1B2, FP-rhodamine activity probe, fluorescence polarization. inhibition, % at 3.39 µM. hit rate 1.2% among 340,000. AID 492953;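 active = inhibition above the mean of all tested compounds plus 3 SD, cut at about 24% in these data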
PAFAH2 FP inh = PAFAH2 (human) inhibition; Q99487; recombinant PAFAH2, FP-rhodamine activity probe, fluorescence polarization; inhibition, % at 3.39 µM; hit rate 0.99% among 340,000; AID 492956;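 active = inhibition above the mean over all tested compounds plus 3 SD, cut at about 30% in these data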;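 note: inhibitors block probe labeling of enzyme so polarization drops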
pPAFAH FP inh = pPAFAH (human) enzyme inhibition | hit rate 1.5% among 330,000 | inhibition, % at 3.39 µM | Q13093 | AID 463082 | recombinant pPAFAH, FP-rhodamine probe fluorescence polarization;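 active = inhibition above the mean inhibition across the screen plus 3 SD, cut at about 25% in these data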;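 note: inhibitors block binding of the rhodamine activity-based probe so polarization drops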
Hits are given with their value; 0 = inactive; - = no result shown. Rows were chosen to be rich in hits. Some 2.7% of all compounds tested hit in one or more screens of this group.

SMILES	PAFAH1B3 FP inh	RBBP9 inhibitor	PAFAH1B2 inh	PAFAH2 FP inh	pPAFAH FP inh
COc1cc2c(cc1OC)CN(C(=O)/C=C/c1ccc(F)cc1)CC2	0	-	0	0	0
COc1ccc(C(CNC(=O)c2cc3ccccc3cc2O)N2CCOCC2)cc1 (stereo unspecified)	0	-	0	0	0
COc1cc(CNC(=O)CCCCCCC(C)C)ccc1O	0	-	0	0	25.8
CCOc1ccc(S(=O)(=O)Nc2ccc(C(=O)NCC(c3ccco3)N(C)C)cc2)cc1 (stereo unspecified)	0	-	0	0	0
Cc1ccc(CNC(=O)CCOc2ccc(C(C)(C)C)cc2)cc1	0	0	30	0	0
O=C(NCCN1CCOCC1)c1cc(S(=O)(=O)NCCCN2CCCC2=O)ccc1Cl	0	0	0	0	0
CCCCn1c(N)c(C(=S)NC(=O)CC(C)(C)C)c(=O)n(C)c1=O	0	0	27.1	0	0
CCN(CC)c1ccc(N/C(N)=N/c2nc(C(F)(F)F)cc(=O)[nH]2)cc1	0	0	0	0	0
O=C(Cn1ccc2cc(S(=O)(=O)N3CCCC3)ccc21)NCc1ccco1	0	-	0	0	0
C=CCOc1ccc(/C=N/NC(=O)CN(c2cc(Cl)ccc2OC)S(=O)(=O)c2ccc(C)c([N+](=O)[O-])c2)cc1	0	0	0	0	0
CC1(OC(=O)C2CCCC2)C(=O)C=C2C=C(C3CC3)OC=C2C1=O (stereo unspecified)	-	-	-	-	26
CCOC(=O)C1CCN(C(=O)Nc2ccc3c(c2)nc(C)n3C)CC1	0	0	0	0	0
COc1ccc(C(=O)Nc2ccc(NS(=O)(=O)c3ccccc3)cc2)cc1OC	0	0	0	0	33
Cc1ccc(C(=O)N[C@H](C(=O)OCC(=O)NC2CCS(=O)(=O)C2)C(C)C)cc1 (stereo partly specified)	0	0	0	0	0
O=C1CCc2cc(S(=O)(=O)Nc3ccc(F)cc3)ccc2N1	0	-	0	0	29
CC(=O)Cc1nsc(NC(=O)c2ccc(COc3ccccc3)o2)n1	0	0	0	0	27
CCNC(=O)COC(=O)c1ccc(NS(=O)(=O)c2ccc3c(c2)OCCO3)cc1	0	0	0	0	0
COCCn1c(SCc2nc3sc(C(=O)OC)c(C)c3c(=O)[nH]2)nc2ccccc21	0	0	0	0	0
Cc1ccc2oc(-c3cccc(NC(=O)/C=C/c4cccc([N+](=O)[O-])c4)c3C)nc2c1	0	0	0	0	0
COc1ccccc1CNC(=O)COC(=O)c1ccco1	0	-	0	0	0
Cc1cc(C)c(O)c(CN(C)Cc2cc(Cl)cc(Cl)c2O)c1	0	-	0	0	-
CCOc1ccc(NC(=O)CCSc2ccc(C)cc2)cc1	0	0	25	0	0
N#Cc1c(-c2c(Cl)cccc2Cl)noc1/C=C/Nc1ccc(C(=O)O)cc1	0	0	0	0	25
O=[N+]([O-])c1ccc(/C=C/C2=NN(c3ccccc3)C(c3ccco3)C2)o1 (stereo unspecified)	0	0	0	0	-
O=C(O)c1cc(S(=O)(=O)N(Cc2ccccc2)c2ccc(Cl)cc2)ccc1Cl	0	-	29	0	0
SMILES	PAFAH1B3 FP inh	RBBP9 inhibitor	PAFAH1B2 inh	PAFAH2 FP inh	pPAFAH FP inh
COc1ccc(CN=Cc2c(C(=O)O)[nH]c3ccccc23)cc1	0	0	0	0	0
Cc1ccc(CNC(=O)COC(=O)CCOc2ccc(C)cc2)cc1	0	-	0	0	27
C[C@H](CO)N1C[C@H](C)[C@@H](CN(C)C(=O)Nc2ccccc2)Oc2c(NC(=O)Nc3ccc(C(F)(F)F)cc3)cccc2C1=O	0	-	36	0	0
O=C(/C=C/c1ccc(Cl)c(C(F)(F)F)c1)N1CCN(c2ccccn2)CC1	0	-	0	40	29
O=C(COC(=O)c1cccc(-n2cnnn2)c1)c1ccccc1	0	-	0	0	0
COc1ccc(C(=O)OCC(=O)c2ccc(Br)s2)c(OC)c1	0	-	0	30	0
O=C(NCC(c1ccco1)N1CCCC1)c1cccc(S(=O)(=O)Nc2ccc(Br)cc2)c1 (stereo unspecified)	0	-	0	0	28
COc1ccc(/C=C/C(=O)Nc2cc(C(F)(F)F)ccc2Cl)cc1OC	0	0	0	0	0
CC(Sc1nc(N)cc(=O)[nH]1)C(=O)NCC(=O)Nc1ccc(F)c(F)c1F (stereo unspecified)	0	-	0	0	0
COc1ccc(NC(=S)N(CCO)Cc2cc3c(C)cc(C)cc3[nH]c2=O)cc1	0	0	0	0	0
CC(=O)c1ccc2c(c1)C1C=CCC1C(c1ccc(S(=O)(=O)N3CCOCC3)cc1)N2 (stereo unspecified)	0	0	0	0	0
CC(C)=CCC/C(C)=C/CC/C(C)=C/CC/C(C)=C/CC1=C(C)C(=O)c2ccccc2C1=O	0	-	0	0	0
O=C(NNC(=O)c1ccccc1O)c1ccc(-c2ccc([N+](=O)[O-])cc2)o1	0	-	0	39	32
O=C(O)c1cccc(S(=O)(=O)N(Cc2ccccc2)c2ccccc2Cl)c1	0	-	0	0	-
Cc1ccc(S(=O)(=O)c2nc(S(=O)(=O)c3ccccc3)sc2N2CCN(C)CC2)cc1	0	-	0	0	31.2
O=C(O)c1cc(NC(=S)NC(=O)C(c2ccccc2)c2ccccc2)ccc1Cl	0	0	32.3	0	0
Cc1cccc(C(C(=O)NC2CCCCC2)N(Cc2cccnc2)C(=O)c2csnn2)c1 (stereo unspecified)	0	-	0	0	0
Cc1ccc(NC(=O)c2cc(C)n(-c3ccccc3)c2C)cc1	0	0	0	0	0
COc1ccc(OC)c(Nc2nc(-c3sc(C)nc3C)cs2)c1	0	0	0	0	32.6
O=C1C(=O)C(c2ccccc2)C(=O)C1c1ccccc1 (stereo unspecified)	0	-	32	0	-
COc1cccc2sc(Nc3nc(-c4ccccn4)cs3)nc12	0	0	0	0	28
O=S(=O)(Nc1ccc(F)cc1)c1ccc(NC(=S)Nc2ccccc2)cc1	0	0	0	0	25
COc1ccc(CCNc2oc(COc3ccc(Br)cc3)nc2C#N)cc1OC	0	0	28	0	0
Cc1csc(NC(=O)c2ccco2)c1C(=O)c1ccccc1	0	0	0	0	26.1
CC1Oc2cc3oc4c(O)c5c(cc4c(=O)c3c(O)c2C1(C)C)C=CC(C)(C)O5 (stereo unspecified)	-	-	-	-	0
CC(=O)N1c2ccc(S(=O)(=O)N(C)C3CCCCC3)cc2CC1C (stereo unspecified)	0	-	0	0	0
COc1cc(/C=C/C(=O)OCC(=O)NCc2ccc3c(c2)OCO3)cc(OC)c1OC	0	-	0	0	0
Cc1[nH]n(C(N)=S)c(=O)c1N=Nc1cccc([N+](=O)[O-])c1C	0	-	0	0	0
CCC(O)C1CCN(Cc2cn(Cc3ccccc3)nc2-c2cc3ccccc3o2)CC1 (stereo unspecified)	0	0	0	0	27.8
